ChEMBL document CHEMBL3046318, “Synthesis of a combinatorial library of amides and its evaluation against the fall armyworm, Spodoptera frugiperda” (2011)

What was measured:
Type in all cases: functional
[1] = test system: Spodoptera frugiperda; assay: Insecticidal activity against 5 day old second instar larvae of Spodoptera frugiperda (fall armyworm) measured after 48 hr topical administration
How it was run: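 Topical application to second instar larvae, 1 μL per insect in acetone (control: acetone alone). About 300 mg of artificial diet supplied 1 h after application. Mortality counted at 48 h. Five replicates. Single-sample screens of mixtures were run at 2000 mg L-1, with means compared by Tukey test (P ≤ 0.05). LD50 from log dose probit lines, with Abbott correction for control mortality.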

[2] = test system: Spodoptera frugiperda; assay: Insecticidal activity against pupal phase Spodoptera frugiperda (fall armyworm) assessed as mortality at 1 mg/kg compound administration with artificial diet (reference value: 13.3%)
How it was run: (§1)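 Ingestion assay on first instar larvae (1 day old), 30 per treatment and per control. Compound was dissolved in acetone, mixed with the diet's ascorbic acid (1.8 g), dried under vacuum at 40 °C, then incorporated into a bean/wheat germ artificial diet at 1-100 mg kg-1. Mortality recorded for the larval phase, the pupal phase and the total cycle.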

[3] = test system: Spodoptera frugiperda; assay: Insecticidal activity against larval phase Spodoptera frugiperda (fall armyworm) assessed as mortality at 1 mg/kg compound administration with artificial diet (reference value: 6.66%); how it was run: as §1
[4] = test system: Spodoptera frugiperda; assay: Insecticidal activity against Spodoptera frugiperda (fall armyworm) during total cycle assessed as mortality at 10 mg/kg compound administration with artificial diet (reference value: 13.3%); how it was run: as §1
[5] = test system: Spodoptera frugiperda; assay: Insecticidal activity against pupal phase Spodoptera frugiperda (fall armyworm) assessed as mortality at 10 mg/kg compound administration with artificial diet (reference value: 13.3%); how it was run: as §1
[6] = test system: Spodoptera frugiperda; assay: Insecticidal activity against larval phase Spodoptera frugiperda (fall armyworm) assessed as mortality at 10 mg/kg compound administration with artificial diet (reference value: 6.66%); how it was run: as §1
[7] = test system: Spodoptera frugiperda; assay: Insecticidal activity against Spodoptera frugiperda (fall armyworm) during total cycle assessed as mortality at 50 mg/kg compound administration with artificial diet (reference value: 13.3%); how it was run: as §1
[8] = test system: Spodoptera frugiperda; assay: Insecticidal activity against pupal phase Spodoptera frugiperda (fall armyworm) assessed as mortality at 50 mg/kg compound administration with artificial diet (reference value: 13.3%); how it was run: as §1
[9] = test system: Spodoptera frugiperda; assay: Insecticidal activity against larval phase Spodoptera frugiperda (fall armyworm) assessed as mortality at 50 mg/kg compound administration with artificial diet (reference value: 6.66%); how it was run: as §1
[10] = test system: Spodoptera frugiperda; assay: Insecticidal activity against Spodoptera frugiperda (fall armyworm) during total cycle assessed as mortality at 100 mg/kg compound administration with artificial diet (reference value: 13.3%); how it was run: as §1
[11] = test system: Spodoptera frugiperda; assay: Insecticidal activity against pupal phase Spodoptera frugiperda (fall armyworm) assessed as mortality at 100 mg/kg compound administration with artificial diet (reference value: 13.3%); how it was run: as §1
[12] = test system: Spodoptera frugiperda; assay: Insecticidal activity against larval phase Spodoptera frugiperda (fall armyworm) assessed as mortality at 100 mg/kg compound administration with artificial diet (reference value: 6.66%); how it was run: as §1
[13] = test system: Spodoptera frugiperda; assay: Insecticidal activity against Spodoptera frugiperda (fall armyworm) during total cycle assessed as mortality at 1 mg/kg compound administration with artificial diet (reference value: 13.3%); how it was run: as §1

## O=C(c1ccc(OC(F)(F)F)cc1)N1CCCCC1
[1]
  LD50: 8.15 µg/mg

## O=C(/C=C/c1ccc(OC(F)(F)F)cc1)N1CCCCC1
[2]
  mortality at 1 mg/kg: 61.4%
[3]
  mortality at 1 mg/kg: 65.8%
[4]
  mortality at 10 mg/kg: 86.6%
[5]
  mortality at 10 mg/kg: 48.6%
[6]
  mortality at 10 mg/kg: 63.3%
[7]
  mortality at 50 mg/kg: 93.3%
[8]
  mortality at 50 mg/kg: 69.4%
[9]
  mortality at 50 mg/kg: 73.3%
[10]
  mortality at 100 mg/kg: 86.6%
[11]
  mortality at 100 mg/kg: 75%
[1]
  LD50: 0.793 µg/mg
[12]
  mortality at 100 mg/kg: 55%
[13]
  mortality at 1 mg/kg: 83.3%
